Assay results as given in ChEMBL document CHEMBL1131936, “Structure-activity relationships of a series of benzothiophene-derived NPY Y1 antagonists: optimization of the C-2 side chain” (Bioorg Med Chem Lett, 1999).

target: T1, Neuropeptide Y receptor type 1 (Homo sapiens, UniProt P25929); test: Ability to displace [125I]pPYY from AV12 cell line stably transfected with cloned human neuropeptide Y receptor type 1.; format: cell-based
T1 sequence (P25929 whole entry): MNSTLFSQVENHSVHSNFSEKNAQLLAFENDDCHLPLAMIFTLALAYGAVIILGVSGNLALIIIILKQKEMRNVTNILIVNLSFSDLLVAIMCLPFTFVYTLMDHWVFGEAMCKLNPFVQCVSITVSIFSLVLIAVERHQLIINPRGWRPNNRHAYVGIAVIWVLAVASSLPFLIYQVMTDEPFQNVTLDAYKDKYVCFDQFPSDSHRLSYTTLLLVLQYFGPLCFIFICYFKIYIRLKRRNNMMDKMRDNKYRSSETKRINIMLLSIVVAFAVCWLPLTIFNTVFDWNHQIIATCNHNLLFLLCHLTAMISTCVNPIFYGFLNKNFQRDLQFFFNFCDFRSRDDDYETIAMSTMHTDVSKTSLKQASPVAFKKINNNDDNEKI
Procedure, shortened: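 Membranes prepared from AV12 cells stably transfected with the human Y1 receptor; test compound displacement of 125I-porcine PYY binding measured, method as previously reported. Ki reported in μM.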

Row | SMILES | Ki [nM]
1 | Clc1ccc(OCc2sc3ccccc3c2CCN2CCCCC2)cc1 | 1900
2 | CN(C)C1CCN(CCc2c(C(Oc3ccc(Cl)cc3Cl)c3ccccc3)sc3ccccc23)CC1 (stereo unspecified) | 5800
3 | CN(C)C1CCN(CCc2c(C(=O)Nc3ccc(Cl)cc3Cl)sc3ccccc23)CC1 | 2300
4 | CN(C)C1CCN(CCc2c(CCOc3ccc(Cl)cc3Cl)sc3ccccc23)CC1 | 2800
5 | CN(C)C1CCN(CCc2c(COc3c(Br)cc(Br)cc3Br)sc3ccccc23)CC1 | 3600
6 | C=CCc1ccccc1OCc1sc2ccccc2c1CCN1CCC(N(C)C)CC1 | 980
7 | CN(C)Cc1cc(Br)ccc1OCc1sc2ccccc2c1CCN1CCC(N(C)C)CC1 | 2430
8 | CN(C)C1CCN(CCc2c(/C=N/Nc3ccc(Cl)cc3Cl)sc3ccccc23)CC1 | 4500
9 | CN(C)C1CCN(CCc2c(COc3ccccc3C=O)sc3ccccc23)CC1 | 2760
10 | CC(CN1CCC(N(C)C)CC1)c1c(COc2ccc(Cl)cc2Cl)sc2ccccc12 (stereo unspecified) | 690
11 | Cc1cc(C)c(OCc2sc3ccccc3c2CCN2CCC(N(C)C)CC2)c(C)c1 | 2420
12 | CN(C)C1CCN(CCc2c(-c3ccc(Cl)cc3Cl)sc3ccccc23)CC1 | 6500
13 | CN(C)C1CCN(CCc2c(C(C)(C)Oc3ccc(Cl)cc3Cl)sc3ccccc23)CC1 | 12000
14 | Cc1ccc(OCc2sc3ccccc3c2CCN2CCC(N(C)C)CC2)c(C(C)(C)C)c1 | 2830
15 | CN(C)C1CCN(CCc2c(C(O)c3ccc(Cl)cc3Cl)sc3ccccc23)CC1 (stereo unspecified) | 3800
16 | CN(C)C1CCN(CCc2c(CO)sc3ccccc23)CC1 | 88000
17 | CN(C)C1CCN(CCc2c(COc3ccccc3CO)sc3ccccc23)CC1 | 450

Row | SMILES | Ki [nM]
18 | Clc1ccc(OCc2sc3ccccc3c2CN2CCCCC2)cc1 | 11100
19 | CN(C)C1CCN(CCc2c(Cc3ccc(Cl)cc3Cl)sc3ccccc23)CC1 | 4200
20 | CC(Oc1ccc(Cl)cc1Cl)c1sc2ccccc2c1CCN1CCC(N(C)C)CC1 (stereo unspecified) | 1700
21 | CN(C)C1CCN(CCc2c(COc3ccc(C(F)(F)F)cc3)sc3ccccc23)CC1 | 740
22 | COC(c1ccc(Cl)cc1Cl)c1sc2ccccc2c1CCN1CCC(N(C)C)CC1 (stereo unspecified) | 4000
23 | CNCc1cc(Br)ccc1OCc1sc2ccccc2c1CCN1CCC(N(C)C)CC1 | 660
24 | CN(C)C1CCN(CCc2c(COc3ccc(Br)cc3C(F)(F)F)sc3ccccc23)CC1 | 720
25 | CN(C)C1CCN(CCc2c(C(=O)c3ccc(Cl)cc3Cl)sc3ccccc23)CC1 | 5600
26 | CN(C)C1CCN(CCc2c(/C=C/c3ccc(Cl)cc3Cl)sc3ccccc23)CC1 | 12400
27 | CN(C)C1CCN(CCc2c(/C=N/c3ccc(Cl)cc3Cl)sc3ccccc23)CC1 | 12600
28 | CN(C)C1CCN(CCc2c(COc3ccc(-c4ccccc4)cc3)sc3ccccc23)CC1 | 3700
29 | CN(C)C1CCN(CCc2c(COc3ccccc3Br)sc3ccccc23)CC1 | 450
30 | CN(C)C1CCN(CCc2c(CNc3ccc(Cl)cc3Cl)sc3ccccc23)CC1 | 1700
31 | CN(C)C1CCN(CCc2c(COc3ccccc3)sc3ccccc23)CC1 | 1260
32 | Clc1ccc(OCc2sc3ccccc3c2CCCN2CCCCC2)cc1 | 2600
33 | CN(C)C1CCN(CCc2c(C#Cc3ccc(Cl)cc3Cl)sc3ccccc23)CC1 | 7900

Now those with a lower Ki, led by results:

Row | Ki [nM] | SMILES
34 | 420 | Cc1cc(Br)ccc1OCc1sc2ccccc2c1CCN1CCC(N(C)C)CC1
35 | 420 | Cc1ccccc1OCc1sc2ccccc2c1CCN1CCC(N(C)C)CC1
36 | 380 | CN(C)C1CCN(CCc2c(COc3ccccc3I)sc3ccccc23)CC1
37 | 380 | CN(C)C1CCN(CCc2c(COc3ccc(C#N)cc3Br)sc3ccccc23)CC1
38 | 370 | Cc1ccc(OCc2sc3ccccc3c2CCN2CCC(N(C)C)CC2)cc1
39 | 310 | CN(C)C1CCN(CCc2c(COc3ccc(Cl)cc3)sc3ccccc23)CC1
40 | 190 | CN(C)C1CCN(CCc2c(COc3ccc(CO)cc3Br)sc3ccccc23)CC1
41 | 172 | CN(C)C1CCN(CCc2c(COc3ccc(Br)cc3C(N)=O)sc3ccccc23)CC1
42 | 160 | CN(C)C1CCN(CCc2c(COc3ccc(Br)cc3)sc3ccccc23)CC1
43 | 140 | CN(C)C1CCN(CCc2c(COc3ccc(Cl)cc3Cl)sc3ccccc23)CC1
44 | 120 | Cc1ccc(OCc2sc3ccccc3c2CCN2CCC(N(C)C)CC2)c(C)c1
45 | 120 | CN(C)C1CCN(CCc2c(COc3ccc(Br)cc3Br)sc3ccccc23)CC1
46 | 78 | Cc1ccc(OCc2sc3ccccc3c2CCN2CCC(N(C)C)CC2)c(Br)c1
47 | 15 | CN(C)C1CCN(CCc2c(COc3ccc(Br)cc3CO)sc3ccccc23)CC1
48 | 13 | CN(C)C1CCN(CCc2c(COc3ccc(Br)cc3C#N)sc3ccccc23)CC1
49 | 11 | COCc1cc(Br)ccc1OCc1sc2ccccc2c1CCN1CCC(N(C)C)CC1

target: T1, Neuropeptide Y receptor type 1; test: Functional Neuropeptide Y receptor type 1 antagonism was evaluated by its ability to reverse NPY induced inhibition of forskolin-stimulated cyclic AMP production in SK-N-MC cells; format: cell-based
Procedure, shortened: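 SK-N-MC cells; forskolin-stimulated cyclic AMP production inhibited by NPY, and test compound reversal of this inhibition measured. Ki derived, n = 2–3 determinations.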

Row | Ki [nM] | SMILES
50 | 1200 | CN(C)C1CCN(CCc2c(COc3ccc(Br)cc3CO)sc3ccccc23)CC1
51 | 4700 | CN(C)C1CCN(CCc2c(COc3ccc(Cl)cc3Cl)sc3ccccc23)CC1
